Results collected from several papers.
Compare with care: the assays were run in different laboratories.
STK38L: Serine/threonine-protein kinase 38-like (STK38L, Homo sapiens, UniProt Q9Y2H1)

SMILES	target	assay	system	setting	measurement	value
C[C@H](C(=O)N[C@H]1COc2ccccc2[C@@H]1S(C)(=O)=O)c1ccc(F)cc1	Beta-3 adrenergic receptor (ADRB3, Homo sapiens, UniProt P13945)	cell-free assay	–	10 µM	inhibition	-12%
Nc1ncc(-c2nc(N3CCOCC3)nc(N3CCOCC3)n2)c(C(F)F)n1	Calcium/calmodulin-dependent protein kinase type II subunit gamma (CAMK2G, Homo sapiens, UniProt Q13555)	binding, competition with immobilised ligand	–	10 µM	remaining binding	73%
COc1ncccc1-c1cnn2ccc(N3CCN(C(=O)OC(C)C)CC3)nc12	STK38L	binding, competition with immobilised ligand	–	1 µM	remaining binding	100%
C#Cc1n[nH]c2c(-c3cn([C@@H](C)c4ccccn4)c(=O)[nH]c3=O)cc(F)cc12	Serine/threonine-protein kinase PAK 4 (PAK4, Homo sapiens, UniProt O96013)	enzyme activity, inhibitor	–	0.1 µM	inhibition	0.2%
Cc1nn(C)cc1-c1nc2c(N3CCN(Cc4ccc(Cl)cc4)CC3)c(Cl)cnc2[nH]1	Receptor tyrosine-protein kinase erbB-3 (ERBB3, Homo sapiens, UniProt P21860)	binding, competition with immobilised ligand	–	1 µM	remaining binding	95%
O=c1ccc2ccc3occc3c2o1	Aldehyde dehydrogenase, mitochondrial (ALDH2, Homo sapiens, UniProt P05091)	enzyme activity, inhibitor, absorbance	–	10 µM	activity vs control	95.2%
COc1cc(Nc2ncc(F)c(Nc3ccc4c(n3)NC(=O)C(C)(C)O4)n2)cc(OC)c1OC	STK38L	binding	–	10 µM	inhibition	48%
CCN(CC)CCCC[C@H](NC(=O)[C@H](CC(C)C)NC(=O)[C@H](C)NC(=O)[C@H](Cc1ccccc1)NC(=O)c1ccc(C(C)(C)C)cc1)C(=O)N[C@@H](CO)C(=O)OC	Protein polybromo-1, bromodomain (PBRM1, Homo sapiens, UniProt Q86U86)	thermal stability, DSF	–	25 µM	ΔTm	-0.15 °C
CC[C@]1(O)C[C@H]2CN(CCc3c([nH]c4ccccc34)[C@@](C(=O)OC)(c3cc4c(cc3OC)N(C=O)[C@H]3[C@@](O)(C(=O)OC)[C@H](OC(C)=O)[C@]5(CC)C=CCN6CC[C@]43[C@@H]65)C2)C1	Organic cation/carnitine transporter 2 (SLC22A5, Homo sapiens, UniProt O76082)	transporter uptake, inhibitor	HEK293	100 µM	remaining activity	33.6%
CCCCCCCCCCCCCC(=O)O[C@@H]1[C@@H](C)[C@@]2(O)[C@@H](C=C(CO)C[C@]3(O)C(=O)C(C)=C[C@@H]23)[C@@H]2C(C)(C)[C@]12OC(C)=O	Adenosine receptor A2b (Adora2b, Rattus norvegicus, UniProt P29276)	cAMP, agonist	H9c2	–	Emax	19.6%
C#Cc1n[nH]c2c(-c3cn([C@@H](C)c4ccccc4)c(=O)[nH]c3=O)cc(F)cc12	Serine/threonine-protein kinase Sgk1 (SGK1, Homo sapiens, UniProt O00141)	enzyme activity, inhibitor	–	0.1 µM	inhibition	-1.8%
CC1CCCN(c2ncc(Cl)c(Nc3ccc4c(c3)n(CCC(C)(C)O)c(=O)n4C)n2)C1 (stereo not drawn)	B-cell lymphoma 6 protein (BCL6, Homo sapiens, UniProt P41182)	protein level, degrader	SU-DHL-4	–	Dmax	85%
